Assay outcomes deposited in PubChem BioAssay by several laboratories.
Rows were chosen to be rich in hits. Some 4.2% of all compounds tested hit in one or more screens of this group.
Autophagy mod – autophagy modulators in MEF cells, primary screen, imaging, high-content, MEF GFP-LC3; MEF GFP-LC3 puncta imaging; test concentration mostly 10 µM; calls only at 10 µM (by protocol); hit rate 0.98% among 190,000;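 active = percentage of spot-positive cells more than 3 SD above its plate mean, without a fluorescence outlier flag or 80% toxicity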;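 note: spot-positive cell cutoff set from DMSO-treated cells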
KCC2 mod – KCC2 cotransporter modulators, thallium flux, primary screen, cell-based, HEK293 KCC2, FluoZin-2 fluorescence, MLSMR | hit rate 2.2% among 190,000 | B-score of Tl+ flux slope (higher = more flux/activation; lower = inhibition) at 10 µM | KCC2 cells, thallium flux FluoZin-2 fluorescence | Solute carrier family 12 member 5 (Homo sapiens), Q9H2X9;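 active = thallium flux slope and its plate-corrected score both differing from the plate sample mean at a set confidence after two filtering rounds, in either direction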;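 note: slope of fluorescence scaled to starting intensity during 10 to 20 s after thallium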
WT yeast gro inh – growth inhibition of WT strain, primary screen, mitochondrial fusion inhibitor project, WT and mutant strains, chemical genetic. mitochondrial fusion phenotypic screen. inhibition, % at 10 µM. AID 1362, 2008. hit rate 2.1% among 190,000; in the data active = inhibition above about 58%; tested in S. cerevisiae
Rad51 HR inh – human RAD51 strand exchange inhibitors, primary screen, biochemical, fluorescence; inhibition, % at 10 µM; hit rate 0.085% among 200,000; AID 1385, 2008; hRad51 DNA strand exchange, fluorescence dequenching; DNA repair protein RAD51 homolog 1 (Homo sapiens), Q06609;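 active = inhibition above 40% at the single screening dose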;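 note: 0% = DMSO control wells and 100% = blanks with heterologous ssDNA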
Target sequence (Q06609 whole entry, looked up): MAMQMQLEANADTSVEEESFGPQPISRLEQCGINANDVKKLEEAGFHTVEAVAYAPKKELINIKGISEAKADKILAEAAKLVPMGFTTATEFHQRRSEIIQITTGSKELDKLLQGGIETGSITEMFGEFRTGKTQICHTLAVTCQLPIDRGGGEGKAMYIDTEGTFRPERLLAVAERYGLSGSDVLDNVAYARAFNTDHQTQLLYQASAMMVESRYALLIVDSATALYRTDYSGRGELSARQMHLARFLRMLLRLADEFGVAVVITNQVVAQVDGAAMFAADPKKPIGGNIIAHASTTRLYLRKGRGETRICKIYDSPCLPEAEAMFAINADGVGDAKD
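Test system – preformed human Rad51 ssDNA filaments · Reagent – Donor/quencher-labelled 47-bp dsDNA substrate · Incubation – 37 °C 15-min filament assembly, 30-min compound preincubation, 15-min exchange · Signal – FRET fluorescence dequenching, excitation 485 nm, emission 520 nm · Read-out – percent inhibition from fluorescence, normalised to plate control and blank means · Benchmarks – plate control and blank wells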
SKKanGAS inh – S. pyogenes SKKanGAS growth inhibitors in kanamycin, primary screen, streptokinase expression inhibitor project, SKKanGAS strain, BacTiter-Glo luminescence | hit rate 1.3% among 300,000 | 6 h | inhibition, % at 7.5 µM;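 active = mean replicate score, as percent of positive control median, at least 50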;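 note: strain carries kanamycin resistance gene driven by streptokinase promoter and grows in 40 µg/ml kanamycin; loss of luminescence reflects streptokinase promoter inhibition or plain growth inhibition; 0% = median of DMSO wells and 100% = positive control at its reference dose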
Ins promoter up – insulin promoter activators in MIN6 cells, imaging, high-content screening, mouse beta cells. MIN6 insulin promoter-GFP reporter; hits give high values. z-score at 5 µM. hit rate 0.3% among 190,000. AID 1625, 2009;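 active = z-score above 3 at 5 µM with at least 500 cells counted in the well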
* marks the source's active call; other numbers are inactive results; i = inactive; · = no result given; + = active, no number.

SMILES	Autophagy mod	KCC2 mod	WT yeast gro inh	Rad51 HR inh	SKKanGAS inh	Ins promoter up
COCCn1nnnc1CN(CCc1ccccc1)Cc1cc2cc(OC)ccc2[nH]c1=O	i	0.966	·	6.7	-5.5	·
COc1ccccc1CNc1nc2nc(C)c(C)c(=O)n2[nH]1	i	0.0541	78.7*	-4.0	-0.4	0.97
COCCNS(=O)(=O)c1cc2[nH]c3c(c2cc1C)C(=O)CC(C)(C)C3	·	·	·	·	-3.1	·
CCCCCCn1c(N2CCN(c3ccccc3)CC2)nc2c1c(=O)n(C)c(=O)n2C	i	·	66.3*	-9.8	30.1	-1.86
CCOC(=O)c1c(C)[nH]c(C)c1C(=O)COC(=O)[C@@H](NC(=O)c1ccccc1OCC)C(C)C	i	-1.36	9.6	5.2	1.0	-1.91
CN(C)CCCN(C(=O)CCc1ccccc1)c1nc2ccc(F)cc2s1	i	0	89.0*	-2.6	-9.0	-0.67
Cc1ccc(NS(=O)(=O)c2ccc(Cl)c(NC(=S)NC(=O)C3CCCCC3)c2)cc1Cl	i	0.697	45.9	9.4	84.0*	·
CCCCCCCCOC(=O)/C=C/c1c(C)[nH]c(=O)[nH]c1=O	i	0.361	-15.7	-6.5	64.1*	-1.74
Cc1ccc(O)c(C(=O)CC(=O)c2ccc(Cl)cc2)c1	·	·	·	·	96.4*	·
C=C1C[C@H]2[C@@H]3CCc4cc(OC)ccc4[C@H]3CC[C@]12C	·	·	·	·	76.4*	·
Cn1c2ccccc2c(=O)c2cc(C#Cc3ccc(N)cc3)ccc21	·	·	·	·	84.5*	·
CC1CC(C)(C)Nc2ccc(N=O)cc21 (centres undefined)	+	0.348	74.8*	-0.4	-1.0	4.12*
O=C(CNC(=S)N(Cc1ccccc1)Cc1ccccc1F)NCCc1ccc(Cl)cc1	i	0.399	75.4*	-5.2	45.2	-1.58
CCCCOc1ccc(S(=O)(=O)N2CCN(C)CC2)cc1	·	·	·	·	-1.6	·
Cc1ccc(OCC(=O)NC(=S)Nc2ccccn2)c(Br)c1	·	·	·	·	8.4	·
O=C1N=c2ccc(Br)cc2=C1c1sc(=O)[nH]c1O	·	·	·	·	24.0	·
O=C1C=C(c2ccccc2)C(=O)N1Nc1ccccc1	i	·	86.6*	-6.8	0.5	-1.27
O=C(NC(=S)NCCc1ccccc1)C1CCCCC1	i	-2.1	28.6	-1.6	-0.5	-0.16
Cc1ccccc1Nc1c(-c2ccccn2)nc2ccccn12	i	-0.85	64.2*	-1.2	-2.5	-1.4
C=C(C)CNC(=S)N1CCN(C(c2ccccc2)c2ccccc2)CC1	i	-0.538	55.0	·	-22.7	1.73
Cc1cc(C)c(NC2=NCC(=O)N2C2CCCCC2)c(C)c1	i	-0.261	68.3*	-3.6	4.2	-0.41
O=[N+]([O-])c1ccc(O)c(-c2cc(C(F)(F)F)nc(-c3ccccc3)n2)c1	·	·	·	·	94.1*	·
O=C(C1CCC(=O)N(C2CC2)C1)N1CCN(c2cccc(Cl)c2)CC1 (centres undefined)	·	·	·	·	4.1	·
O=S(=O)(Nc1ccc(-n2cccc2)cc1)c1ccc(F)cc1	i	-0.895	-11.0	-0.6	-2.9	-0.18
Cc1ccnc(NS(=O)(=O)c2ccc(NC(=O)c3cc(-c4ccc(Br)cc4)nc4ccccc34)cc2)n1	i	-1.64	-5.1	-0.4	62.1*	0.02
O=C(OCCN1C(=O)c2cccc3c(N4CCOCC4)ccc(c23)C1=O)c1ccc(Cl)cc1Cl	+	i	2.1	i	13.4	·
Cn1nc(OCC(=O)O)cc1C(F)(F)F	·	·	·	-0.3	-1.8	0.31
Cc1cccc(CC2CC(=O)N(c3nc4ccccc4s3)C2=O)c1 (centres undefined)	i	-0.727	-1.6	2.9	-1.6	·
